The text below walks through data of ChEMBL document CHEMBL4017507 (J Med Chem, 2017).

Data set [1] can be described thus: Drug metabolism assessed as carboxypeptidase Y (unknown origin)-mediated metabolite 79 formation measured after 2 hrs by [31P]-NMR spectroscopic analysis. As to conditions: human. In kind it is ADME.
The nature of data set [2]: Cytotoxicity against human HEL cells assessed as alteration to cell morphology by microscopic analysis. Format: cell-based. The method, boiled down: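 Minimal cytotoxic concentration is the compound concentration giving a microscopically visible alteration of HEL cell morphology, scored in the antiviral assay cultures.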
For data set [3], the system named is Human betaherpesvirus 5. Put plainly: Antiviral activity against human cytomegalovirus Davis infected in human HEL cells assessed as inhibition of virus-induced cytopathic effect. In kind it is functional, cell-based. The settings on record: Human betaherpesvirus 5, Davis. The gist of the method:
(§1)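 Confluent HEL fibroblast monolayers were inoculated in 96-well plates with 100 CCID50 of virus in the presence of serially varied compound concentrations. Cytopathicity was scored once untreated infected controls reached full CPE.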

For a further data set, the system named is CCRF-CEM. In words: Cytostatic activity human CEM cells assessed as reduction in cell viability after 72 hrs by cell counting method. Format: cell-based. The settings on record: ccrf-cem, 72 h. The method, boiled down: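 (5–7.5) × 10^? CEM cells per well were grown with compound for 72 h at 37 °C under humidified CO2. Cells were counted in a Coulter counter.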

The next data set concerns HEL. Put plainly: Cytotoxicity against human HEL cells assessed as cell growth inhibition by cell counting method. Format: cell-based.
Data set [4] concerns Human immunodeficiency virus 1. In words: Antiviral activity against HIV1 X4LAI.04 infected in human MT4 cells assessed as decrease in viral replication by p24gag-based luminex assay. As to conditions: Human immunodeficiency virus 1, X4LAI.04, MT4. In kind it is functional, cell-based. The method, boiled down: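 10^6 MT-4 cells were infected with HIV-1 X4LAI.04 (7 ng p24) for 2 h at 37 °C, then washed with PBS and resuspended. Compounds were added and cultures were kept 3 days at 37 °C. Supernatant p24 was measured by bead-based Luminex. Inhibition was calculated as (1 − p24 treated/p24 untreated) × 100, and EC50 was derived from it.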

The subject of another data set is MT4. In words: Cytotoxicity against human MT4 cells assessed as reduction in cell viability by cell counting method. In kind it is cell-based. The method, boiled down: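 MT-4 cultures, untreated or treated, were assessed with an automated cell counter using propidium iodide staining to enumerate total and dead cells.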
The subject of data set [5] is Human alphaherpesvirus 3. In words: Antiviral activity against Varicella-Zoster virus OKA infected in human HEL cells assessed as inhibition of virus-induced cytopathic effect. In kind it is functional, cell-based. The settings on record: Human alphaherpesvirus 3, strain Oka vaccine. The gist of the method: (§2)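 Confluent HEL fibroblast cultures were inoculated with 20 PFU of VZV in the presence of varying compound concentrations. Plaque formation was recorded once untreated infected controls reached completion.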
A general note: Protection from cytopathic effect is a common read-out in antiviral testing.

The test system of a further data set is Human alphaherpesvirus 2. Put plainly: Antiviral activity against Herpes simplex virus 2 G infected in human HEL cells assessed as inhibition of virus-induced cytopathic effect. The settings on record: Human alphaherpesvirus 2, strain G. Format: functional, cell-based. The method, boiled down:
as §1

For data set [6], the system named is Human alphaherpesvirus 1. In words: Antiviral activity against Herpes simplex virus 1 KOS infected in human HEL cells assessed as inhibition of virus-induced cytopathic effect. Format: functional, cell-based. The settings on record: Human alphaherpesvirus 1, KOS. The method, boiled down:
as §1

In data set [7] the test system is Human betaherpesvirus 5. Put plainly: Antiviral activity against human cytomegalovirus AD-169 infected in human HEL cells assessed as inhibition of virus-induced cytopathic effect. In kind it is functional, cell-based. As to conditions: Human betaherpesvirus 5, AD-169, HEL. The gist of the method: as §1
The test system of data set [8] is Human alphaherpesvirus 1. In words: Antiviral activity against ACV-resistant thymidine kinase deficient Herpes simplex virus 1 KOS infected in human HEL cells assessed as inhibition of virus-induced cytopathic effect. In kind it is functional, cell-based. As to conditions: Human alphaherpesvirus 1, KOS. The method, boiled down: as §1
Data set [9] relates to Human alphaherpesvirus 3. Put plainly: Antiviral activity against thymidine kinase deficient Varicella-Zoster virus 07-1 infected in human HEL cells assessed as inhibition of virus-induced cytopathic effect. As to conditions: Human alphaherpesvirus 3, 07-1, HEL. In kind it is functional, cell-based. The gist of the method:
as §2

Data set [10] is described as follows: Drug metabolism assessed as carboxypeptidase Y (unknown origin)-mediated metabolite 81 formation measured after 2 hrs by [31P]-NMR spectroscopic analysis. In kind it is ADME. As to conditions: human.
Data set [11] is described as follows: Prodrug activation assessed as carboxypeptidase Y (unknown origin)-mediated 2-((4-(2-amino-6-chloro-9H-purin-9-yl)-2-(hydroxymethyl)butoxy)oxidophosphorylamino)propanoate formation by mass spectroscopic analysis. The settings on record: human.
Data set [12] is described as follows: Prodrug activation assessed as carboxypeptidase Y (unknown origin)-mediated 2-((4-(2-amino-6-chloro-9H-purin-9-yl)-2-(hydroxymethyl)butoxy)oxidophosphorylamino)propanoate peak formation measured after […] by [31P]-NMR spectroscopic analysis. The settings on record: human.
A short description of data set [13]: Prodrug activation assessed as carboxypeptidase Y (unknown origin)-mediated 2-{5-[2-(2-Amino-6-chloro-purin-9-yl)-ethyl]-2-oxo-2lambda(5)-[1,3,2]dioxaphosphinan-2-ylamino}-propionic acid anion peak formation measured with in 1 hr by [31P]-NMR spectroscopic analysis. As to conditions: human.
The nature of data set [14]: Prodrug activation assessed as carboxypeptidase Y (unknown origin)-mediated 2-((4-(2-amino-6-chloro-9H-purin-9-yl)-2-(hydroxymethyl)butoxy)oxidophosphorylamino)propanoate formation measured after 8 hrs by [31P]-NMR spectroscopic analysis. The settings on record: human.
The subject of data set [15] is Human immunodeficiency virus 1. In words: Antiviral activity against HIV1 X4LAI.04 infected in human tonsillar tissues assessed as inhibition of virus-induced cytopathic effect by p24gag-based luminex assay. Format: functional. The settings on record: Human immunodeficiency virus 1, X4LAI.04. The gist of the method:
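Tonsillectomy tissue blocks of 2–3 mm³ were cultured on collagen sponge gels at the air–liquid interface, 27 blocks per donor per condition. Blocks were pretreated with compound overnight, infected with HIV-1 X4LAI.04 and cultured 12 days, with drug replenished at each medium change every 3 days. Medium p24 was measured by Luminex. Inhibition was calculated against untreated tissue, and EC50 was derived from it.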

Data set [16] in a line: Drug metabolism assessed as carboxypeptidase Y (unknown origin)-mediated metabolite 81 peak formation measured with in 30 mins by [31P]-NMR spectroscopic analysis. As to conditions: human, 0.5 h. In kind it is ADME.

Molecules are shown by their SMILES. pEC50, pIC50: −log10 of the molar value.

The pEC50 is the negative decadic logarithm of the EC50, by convention in mol/L. The CC50 is the concentration that lowers cell viability or growth by half. Usually pIC50 stands for the IC50 on a negative log10 scale, so that one unit is a factor of ten. On to `CCCOC(=O)[C@H](C)NP(=O)(OCC(CO)CCn1cnc2c(OC)nc(N)nc21)Oc1cccc2ccccc12` (stereo not given in full), for which the Drug metabolism entry in [1] and in data set [10] was “Metabolite_Detected” each time. In data set [2], the MCC lay within 50 to 100 µM. In addition, the negative-log EC50 (pEC50) in the data set on Human betaherpesvirus 5 [3] was 4.30; in data set [4], 4.96; in the data set on Human alphaherpesvirus 3 [5], 5.43; with Human alphaherpesvirus 2, 4.82; in the data set on Human alphaherpesvirus 1 [6], 4.85; in the data set on Human betaherpesvirus 5 [7] it was 4.49. For the same molecule, the pEC50 is no more than 4.70 with Human alphaherpesvirus 1 [8] and 5.04 in the data set on Human alphaherpesvirus 3 [9]. The cytotoxic concentration (CC50) in the data set with CCRF-CEM stood at 17 µM; with HEL, 14.4 µM. In addition, the pIC50 in the data set with MT4 was 4.89.
For the molecule `C[C@H](NP1(=O)OCC(OCn2cnc3c(Cl)nc(N)nc32)CO1)C(=O)OCc1ccccc1` (stereo not given in full), the Drug metabolism result in [11], in data set [12], in [13] and in data set [14] was “Metabolite_Detected” each time. In data set [2], the MCC is greater than 100 µM. Besides, the CC50 in the data set with CCRF-CEM was determined as 165 µM. Moreover, the negative logarithm of the EC50 (pEC50) in data set [4] was 4.07; in the data set on Human alphaherpesvirus 2, less than 4.00; with Human alphaherpesvirus 1 [6], less than 4.00; in data set [15], 5.05; with Human alphaherpesvirus 1 [8], less than 4.00. Moreover, in the data set with MT4, the pIC50 was 3.82.
Consider `C[C@H](NP(=O)(OCC(CO)CCn1cnc2c(Cl)nc(N)nc21)Oc1ccccc1)C(=O)OCc1ccccc1` (mixture of isomers), for which the MCC in data set [2] is greater than 100 µM. For the same molecule, the pEC50 in the data set on Human betaherpesvirus 5 [3] is less than 4.00; in data set [4], 6.00; in the data set on Human alphaherpesvirus 3 [5] it was 4.43; in the data set with Human alphaherpesvirus 2 it was less than 4.00; in the data set on Human alphaherpesvirus 1 [6] it was less than 4.00; in [15], 5.40. For the same molecule, the negative logarithm of the EC50 (pEC50) was less than 4.00 in the data set with Human betaherpesvirus 5 [7], less than 4.00 in the data set on Human alphaherpesvirus 1 [8] and 4.37 in the data set with Human alphaherpesvirus 3 [9]. For the same molecule, the 50% cytotoxic concentration (CC50) with CCRF-CEM came out at 33 µM; with HEL, 39 µM. Also, the pIC50 in the data set with MT4 is 4.70. Besides, in data set [16], the Drug metabolism entry is “Metabolite_Detected”.
